For data set [1], the target named is T1, Bromodomain-containing protein 4 (Homo sapiens, UniProt O60885). Kind of data set: Inhibition of BRD4 in human SAE cells assessed as reduction in TLR3 agonist poly(I:C) -induced ISG54 RNA expression preincubated for 24 hrs followed by poly(I:C) addition and measured after 4 hrs by SYBR green dye-based qRT-PCR analysis. The data set is classed as cell-based. (Real-time PCR tracks product formation cycle by cycle.)

For data set [2], the target named is T1, Bromodomain-containing protein 4. Briefly: Inhibition of BRD4 in human SAE cells assessed as reduction in TLR3 agonist poly(I:C) -induced ISG56 RNA expression preincubated for 24 hrs followed by poly(I:C) addition and measured after 4 hrs by SYBR green dye-based qRT-PCR analysis. The data set is classed as cell-based.
The target is the same in data set [3]. Kind of data set: Inhibition of BRD4 in human SAE cells assessed as reduction in TLR3 agonist poly(I:C) -induced IL-8 RNA expression preincubated for 24 hrs followed by poly(I:C) addition and measured after 4 hrs by SYBR green dye-based qRT-PCR analysis. In kind it is cell-based.
For data set [4] the target is unchanged. Briefly: Inhibition of BRD4 in human SAE cells assessed as reduction in TLR3 agonist poly(I:C) -induced grobeta RNA expression preincubated for 24 hrs followed by poly(I:C) addition and measured after 4 hrs by SYBR green dye-based qRT-PCR analysis. The data set is classed as cell-based.
Data set [5] concerns the target CREB-binding protein (Homo sapiens, UniProt Q92793). Briefly: Inhibition of CBP (unknown origin) after 1 hr by TR-FRET assay. In outline: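 Isolated bromodomain in a kit TR-FRET assay. Inhibitor series 0.01 nM to 100 μM, incubated 1 h at room temperature. Excitation 340 nm, emission read at 620 and 670 nm with 100 μs delay and 500 μs window. IC50 from the sigmoidal plot of the 670/620 ratio against concentration. Mean of at least two runs.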
In general terms: In TR-FRET formats the signal depends on donor and acceptor labels being close together.

For data set [6], the system named is Mus musculus. Kind of data set: Anti-inflammatory activity in poly(I:C)-induced airway inflammation C57BL/6 mouse model assessed as reduction in neutrophils recruitment into bronchoalveolar lavage fluid at 10 mg/kg, ip administered 1 day prior to poly(I:C) stimulation and redosed on day 2 followed by poly(I:C) stimulation by trypan blue staining-based hemocytometric analysis. The data set is classed as functional, organism-based.

Data set [7] relates to Mus musculus. Briefly: Anti-inflammatory activity in poly(I:C)-induced airway inflammation C57BL/6 mouse model assessed as reduction in mKC expression in lung at 10 mg/kg, ip administered 1 day prior to poly(I:C) stimulation and redosed on day 2 followed by poly(I:C) stimulation. In kind it is functional, organism-based. In outline:
(§1)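 Male C57BL/6J mice, 12 weeks old, were given 10 mg/kg i.p. one day before stimulation. The next day they got a second dose, immediately followed by intranasal poly(I:C) (300 μg in 50 μL PBS) or PBS alone. Compound was taken up in DMSO and diluted in 10% hydroxypropyl β-cyclodextrin in PBS. Mice were euthanized one day later and lung tissue was collected for cytokine expression.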

The test system of data set [8] is Mus musculus. Briefly: Anti-inflammatory activity in poly(I:C)-induced airway inflammation C57BL/6 mouse model assessed as reduction in mISG54 expression in lung at 10 mg/kg, ip administered 1 day prior to poly(I:C) stimulation and redosed on day 2 followed by poly(I:C) stimulation. The data set is classed as functional, organism-based. In outline:
as §1

In data set [9] the test system is Mus musculus. Kind of data set: Anti-inflammatory activity in poly(I:C)-induced airway inflammation C57BL/6 mouse model assessed as reduction in mIL6 expression in lung at 10 mg/kg, ip administered 1 day prior to poly(I:C) stimulation and redosed on day 2 followed by poly(I:C) stimulation. The data set is classed as functional, organism-based. In outline:
as §1

In data set [10] the test system is Mus musculus. Briefly: Anti-inflammatory activity in poly(I:C)-induced airway inflammation C57BL/6 mouse model assessed as reduction in mCIG5 expression in lung at 10 mg/kg, ip administered 1 day prior to poly(I:C) stimulation and redosed on day 2 followed by poly(I:C) stimulation. In kind it is functional, organism-based. In outline:
as §1

Data set [11] can be described thus: Half life in rat at 10 mg/kg, iv. The settings on record: in vivo. The data set is classed as ADME, organism-based.
The nature of data set [12]: AUC (0 to t) in rat at 10 mg/kg, iv. As to conditions: in vivo. In kind it is ADME, organism-based.
The nature of data set [13]: Volume of distribution at steady state in rat at 10 mg/kg, iv. The data set is classed as ADME, organism-based. As to conditions: in vivo, read-out: Vdss.
Data set [14] can be described thus: Total clearance in rat at 10 mg/kg, iv. The data set is classed as ADME, organism-based. As to conditions: in vivo.
Data set [15] in a line: Cmax in rat at 20 mg/kg, po. As to conditions: in vivo. More on the design: dose 20 mg/kg, route oral. In kind it is ADME, organism-based.
The nature of data set [16]: AUC (0 to t) in rat at 20 mg/kg, po. The data set is classed as ADME, organism-based. The settings on record: in vivo.
In data set [17] the test system is Mus musculus. Kind of data set: Anti-inflammatory activity in poly(I:C)-induced airway inflammation C57BL/6 mouse model assessed as reduction in total cells in bronchoalveolar lavage fluid at 10 mg/kg, ip administered 1 day prior to poly(I:C) stimulation and redosed on day 2 followed by poly(I:C) stimulation by trypan blue staining-based hemocytometric analysis. In kind it is functional, organism-based.

Activity calls are given as the source filed them. Some results are limits rather than exact numbers.

CREB-binding protein, sequence (Q92793 whole entry): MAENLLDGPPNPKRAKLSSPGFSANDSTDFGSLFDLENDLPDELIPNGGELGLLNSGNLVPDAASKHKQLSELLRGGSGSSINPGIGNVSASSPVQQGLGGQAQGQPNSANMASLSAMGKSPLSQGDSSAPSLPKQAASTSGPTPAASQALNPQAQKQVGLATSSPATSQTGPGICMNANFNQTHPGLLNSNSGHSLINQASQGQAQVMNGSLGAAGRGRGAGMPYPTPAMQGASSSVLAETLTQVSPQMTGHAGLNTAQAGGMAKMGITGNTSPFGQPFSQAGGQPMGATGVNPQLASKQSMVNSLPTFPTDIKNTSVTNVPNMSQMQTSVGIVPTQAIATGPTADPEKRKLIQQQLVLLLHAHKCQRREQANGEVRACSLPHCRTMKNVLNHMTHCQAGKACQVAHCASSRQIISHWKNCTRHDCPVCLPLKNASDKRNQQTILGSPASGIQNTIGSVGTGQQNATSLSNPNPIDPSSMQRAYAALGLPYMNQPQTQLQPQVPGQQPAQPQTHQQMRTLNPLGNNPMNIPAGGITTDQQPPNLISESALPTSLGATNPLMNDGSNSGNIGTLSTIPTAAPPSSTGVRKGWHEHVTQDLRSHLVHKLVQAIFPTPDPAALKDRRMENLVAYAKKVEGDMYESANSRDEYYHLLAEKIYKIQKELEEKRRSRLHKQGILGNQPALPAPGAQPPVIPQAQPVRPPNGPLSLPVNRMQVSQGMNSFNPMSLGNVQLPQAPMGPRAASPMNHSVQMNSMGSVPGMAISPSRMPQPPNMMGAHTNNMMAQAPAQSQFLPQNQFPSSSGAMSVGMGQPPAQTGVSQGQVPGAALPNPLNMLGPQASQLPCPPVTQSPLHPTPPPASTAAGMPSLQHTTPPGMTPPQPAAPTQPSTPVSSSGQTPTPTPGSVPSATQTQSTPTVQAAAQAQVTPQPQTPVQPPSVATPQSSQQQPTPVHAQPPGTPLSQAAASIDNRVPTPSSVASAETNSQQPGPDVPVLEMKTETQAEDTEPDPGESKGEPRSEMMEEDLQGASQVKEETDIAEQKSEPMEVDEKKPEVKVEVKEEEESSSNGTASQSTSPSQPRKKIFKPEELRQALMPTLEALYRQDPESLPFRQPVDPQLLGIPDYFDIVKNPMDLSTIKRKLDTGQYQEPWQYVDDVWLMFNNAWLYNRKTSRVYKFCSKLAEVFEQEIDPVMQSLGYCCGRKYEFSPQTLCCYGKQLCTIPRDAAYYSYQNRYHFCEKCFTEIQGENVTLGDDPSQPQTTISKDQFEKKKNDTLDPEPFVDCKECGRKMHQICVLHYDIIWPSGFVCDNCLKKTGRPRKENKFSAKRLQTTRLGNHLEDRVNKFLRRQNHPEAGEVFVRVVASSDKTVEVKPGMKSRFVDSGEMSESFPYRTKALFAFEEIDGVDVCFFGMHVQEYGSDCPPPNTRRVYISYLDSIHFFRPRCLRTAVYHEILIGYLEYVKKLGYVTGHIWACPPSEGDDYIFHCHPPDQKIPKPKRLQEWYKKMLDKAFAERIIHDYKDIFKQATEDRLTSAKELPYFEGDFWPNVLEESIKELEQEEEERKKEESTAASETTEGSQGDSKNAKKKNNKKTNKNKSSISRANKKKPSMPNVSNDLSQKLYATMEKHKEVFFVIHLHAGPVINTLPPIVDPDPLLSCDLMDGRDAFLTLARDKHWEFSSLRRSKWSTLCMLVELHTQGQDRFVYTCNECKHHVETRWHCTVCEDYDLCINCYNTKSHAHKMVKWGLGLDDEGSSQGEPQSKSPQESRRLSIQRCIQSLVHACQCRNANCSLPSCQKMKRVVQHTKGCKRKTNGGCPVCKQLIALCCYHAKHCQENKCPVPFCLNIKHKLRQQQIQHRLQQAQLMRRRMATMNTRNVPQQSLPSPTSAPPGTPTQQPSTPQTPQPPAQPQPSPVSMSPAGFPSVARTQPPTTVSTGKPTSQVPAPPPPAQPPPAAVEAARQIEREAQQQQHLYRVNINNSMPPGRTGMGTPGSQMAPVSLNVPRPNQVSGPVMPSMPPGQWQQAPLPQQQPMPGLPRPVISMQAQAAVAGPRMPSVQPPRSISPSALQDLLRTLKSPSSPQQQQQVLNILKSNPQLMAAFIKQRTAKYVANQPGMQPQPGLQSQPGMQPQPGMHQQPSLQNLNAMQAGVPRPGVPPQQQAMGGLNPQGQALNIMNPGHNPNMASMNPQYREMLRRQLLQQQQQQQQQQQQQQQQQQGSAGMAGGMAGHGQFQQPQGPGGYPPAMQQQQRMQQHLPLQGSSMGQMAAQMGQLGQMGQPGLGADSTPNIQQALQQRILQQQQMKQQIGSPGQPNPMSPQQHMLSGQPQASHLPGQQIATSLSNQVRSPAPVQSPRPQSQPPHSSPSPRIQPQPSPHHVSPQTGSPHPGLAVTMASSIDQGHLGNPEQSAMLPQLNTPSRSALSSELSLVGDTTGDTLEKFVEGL

Usually IC50 stands for the point on the concentration scale where inhibition reaches its midpoint. Take `CC(C)(C)c1cc(-c2nnc(-c3cc(F)cc(Cl)c3)o2)no1`: the IC50 in data set [1] came out at 7.9 µM; in [2] it was 7.7 µM; in data set [3], 4.3 µM; in data set [4], 3.9 µM.
Take `COc1cc(OC)c2c(=O)[nH]c(-c3cc(C)c(OCCO)c(C)c3)nc2c1` [APABETALONE]: the IC50 in data set [5] was greater than 10 µM. Moreover, the outcome in data set [6], in data set [7], in data set [8], in data set [9] and in data set [10] was inactive.
In turn, `Cc1sc2c(c1C)C(c1ccc(Cl)cc1)=N[C@@H](CC(=O)OC(C)(C)C)c1nnc(C)n1-2` yielded an IC50 in data set [5] of 9.6 µM. For the same compound, the result in data set [6], in data set [7], in data set [8], in [9] and in data set [10] was inactive.
As a reminder, the half-life is the time needed for the level to fall by half in the phase considered. A higher half-life goes with slow loss. One may read the AUC(0-t) as the area under the concentration-time curve up to a stated or last time point. Read a low AUC(0-t) as less exposure. The clearance is the rate of elimination divided by the concentration. As usually defined, the Cmax is the maximum level reached in the sampled fluid or tissue. As to `Cc1cc(/N=N/c2ccc3c(c2)CCC(=O)N3)c(N)cc1O`, the IC50 in data set [1] was 0.49 µM; in data set [2], 0.51 µM; in data set [3], 0.53 µM; in [4], 0.58 µM; in data set [5] it was greater than 10 µM. This compound also showed a half-life in data set [11] of 1.2 h. Also, the results for the AUC(0-t) in [12] and in data set [16] were 14700 ng·h/mL and 450 ng·h/mL, respectively. The Vd in [13] is 0.864 L/kg. For the same compound, the clearance in [14] worked out at 11.5 mL/min/kg. In [15], the highest level (Cmax) was 80 ng/mL. Moreover, the result in data set [6], in data set [7], in data set [8], in [9], in [10] and in data set [17] was Active.

(Values after ChEMBL document CHEMBL4152207, “Discovery of potent and selective BRD4 inhibitors capable of blocking TLR3-induced acute airway inflammation” (Eur J Med Chem, 2018).)
